Measurements taken from ChEMBL document CHEMBL2040795, “Synthesis, biological evaluation, and structure-activity relationships of 2-[2-(benzoylamino)benzoylamino]benzoic acid analogues as inhibitors of adenovirus replication” (J Med Chem, 2012).

Legend:
[1] = Cytotoxicity against human A549 cells assessed as viability at 30 uM after 24 hrs by XTT assay; assay type: cell-based; details: read-out: Activity
How it was run: (§1)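 About 15000 A549 cells per well were seeded the day before. Compound was added in DMEM with 0.75 g/L NaHCO3 and 20 mM HEPES, then incubated 24 h at 37 °C, 5% CO2. XTT was added 4 h before reading formazan absorbance at 450 nm. Values are percentage viable cells, with DMSO baseline toxicity subtracted (0.15% DMSO at 30 μM, 0.30% at 60 μM).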

[2] = Cytotoxicity against human A549 cells assessed as viability at 60 uM after 24 hrs by XTT assay; assay type: cell-based; details: read-out: Activity; how it was run: as §1
[3] = tested on: Human adenovirus 5; test: Antiviral activity against Adenovirus type 5 F2853-5b infected in human A549 cells assessed as inhibition of viral replication at 5 uM after 24 hrs by RT-PCR analysis; assay type: functional; details: Human mastadenovirus C, A549, 24 h
How it was run: (§2)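 Ad5-infected A549 cells incubated with compound for 24 h. DNA was then extracted and newly synthesized viral DNA quantified by real-time PCR of the hexon gene, normalized to cellular RNaseP gene. […] EC50 determined for selected compounds.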

[4] = tested on: Human adenovirus 5; test: Antiviral activity against Adenovirus type 5 F2853-5b infected in human A549 cells assessed as inhibition of viral replication at 15 uM after 24 hrs by RT-PCR analysis; assay type: functional; details: Human mastadenovirus C, A549, 24 h; how it was run: as §2
[5] = Chemical solubility of the compound in DMSO; assay type: physicochemical
[6] = Aqueous solubility of the compound in water; assay type: physicochemical; details: buffer
[7] = tested on: Human adenovirus 5; test: Antiviral activity against Adenovirus type 5 F2853-5b infected in human A549 cells assessed as inhibition of viral replication after 24 hrs by RT-PCR analysis; assay type: functional, organism-based; details: Human mastadenovirus C, A549, 24 h; how it was run: as §2

**Q.** For `O=C(Nc1ccccc1C(=O)Nc1ccccc1C(=O)O)c1ccccc1`, which viability at 24 h, 30 µM [1] is on record?
**A.** 82%

**Q.** What about the viability at 24 h, 60 µM [2] of the same molecule?
**A.** 83%

**Q.** What about the inhibition at 5 µM [3] of the same molecule?
**A.** 89%

**Q.** What about the inhibition at 15 µM [4] of the same molecule?
**A.** 91%

**Q.** With `COc1ccc(C(=O)Nc2ccccc2C(=O)Nc2ccccc2C(=O)O)cc1` as the molecule, how does the inhibition at 5 µM [3] read?
**A.** 0%

**Q.** What about the inhibition at 15 µM [4] of the same molecule?
**A.** 67%

**Q.** Which inhibition at 5 µM [3] does the source give for `Cc1ccccc1C(=O)Nc1cccc(C(=O)Nc2ccccc2C(=O)O)c1` here?
**A.** 5%

**Q.** And the inhibition at 15 µM [4]?
**A.** 7%

**Q.** With `CCOC(=O)c1cccc(NC(=O)c2ccccc2NC(=O)c2ccccc2)c1` as the molecule, how does the inhibition at 15 µM [4] read?
**A.** 0%

**Q.** With `O=C(O)c1cccc(NC(=O)c2ccccc2NC(=O)c2ccccc2)c1` as the molecule, how does the inhibition at 15 µM [4] read?
**A.** 8%

**Q.** With `CCOC(=O)c1ccc(NC(=O)c2ccccc2NC(=O)c2ccccc2)cc1` as the molecule, how does the inhibition at 15 µM [4] read?
**A.** 8%

**Q.** With `O=C(O)c1ccc(NC(=O)c2ccccc2NC(=O)c2ccccc2)cc1` as the molecule, how does the inhibition at 15 µM [4] read?
**A.** 8%

**Q.** With `CCOC(=O)c1ccccc1NC(=O)c1cccc(NC(=O)c2ccccc2)c1` as the molecule, how does the inhibition at 15 µM [4] read?
**A.** 25%

**Q.** Which inhibition at 15 µM [4] does the source give for `O=C(Nc1cccc(C(=O)Nc2ccccc2C(=O)O)c1)c1ccccc1` here?
**A.** 39%

**Q.** Which inhibition at 15 µM [4] does the source give for `CCOC(=O)c1ccccc1NC(=O)c1ccc(NC(=O)c2ccccc2)cc1` here?
**A.** 15%

**Q.** Which inhibition at 15 µM [4] does the source give for `O=C(Nc1ccc(C(=O)Nc2ccccc2C(=O)O)cc1)c1ccccc1` here?
**A.** 47%

**Q.** What does the source list for `CCOC(=O)c1ccccc1NC(=O)c1ccccc1NC(=O)c1ccccc1`?
**A.** solubility [5]: Insoluble; solubility [6]: Insoluble

**Q.** Which inhibition at 15 µM [4] does the source give for `O=C(Nc1ccccc1C(=O)Nc1ccccc1)c1ccccc1` here?
**A.** 18%

**Q.** For `Cc1ccc(NC(=O)c2ccccc2NC(=O)c2ccccc2C(=O)O)cc1`, which inhibition at 5 µM [3] is on record?
**A.** 0%

**Q.** What about the inhibition at 15 µM [4] of the same molecule?
**A.** 0%

**Q.** With `Cc1ccccc1C(=O)Nc1ccccc1C(=O)Nc1ccc(C(=O)O)cc1` as the molecule, how does the inhibition at 5 µM [3] read?
**A.** 0%

**Q.** And the inhibition at 15 µM [4]?
**A.** 20%

**Q.** Which results are given for `Cc1ccc(C(=O)Nc2ccccc2C(=O)Nc2ccccc2C(=O)O)cc1`?
**A.** inhibition at 5 µM [3]: 0%; inhibition at 15 µM [4]: 85%

**Q.** Which results are given for `NC(=O)c1ccccc1NC(=O)c1cccc(NC(=O)c2ccccc2)c1`?
**A.** inhibition at 5 µM [3]: 0%; inhibition at 15 µM [4]: 19%

**Q.** For `Cc1ccc(C(=O)Nc2ccccc2C(=O)Nc2ccccc2C)cc1`, which inhibition at 5 µM [3] is on record?
**A.** 0%

**Q.** What about the inhibition at 15 µM [4] of the same molecule?
**A.** 12%

**Q.** Which inhibition at 5 µM [3] does the source give for `CC(=O)Nc1ccccc1C(=O)Nc1ccccc1C(=O)O` here?
**A.** 4%

**Q.** And the inhibition at 15 µM [4]?
**A.** 24%

**Q.** Which inhibition at 5 µM [3] does the source give for `CS(=O)(=O)Nc1ccccc1C(=O)Nc1ccccc1C(=O)O` here?
**A.** 0%

**Q.** And the inhibition at 15 µM [4]?
**A.** 23%

**Q.** What does the source list for `Cc1ccc(S(=O)(=O)Nc2ccccc2C(=O)Nc2ccccc2C(=O)O)cc1`?
**A.** inhibition at 5 µM [3]: 2%; inhibition at 15 µM [4]: 8%

**Q.** Which inhibition at 5 µM [3] does the source give for `CC(C)(C)C(=O)Nc1ccccc1C(=O)Nc1ccccc1C(=O)O` here?
**A.** 45%

**Q.** What about the inhibition at 15 µM [4] of the same molecule?
**A.** 52%

**Q.** Which inhibition at 5 µM [3] does the source give for `O=C(O)c1ccccc1NC(=O)c1ccccc1NC(=O)C1CCCCC1` here?
**A.** 20%

**Q.** What about the inhibition at 15 µM [4] of the same molecule?
**A.** 55%

**Q.** Which results are given for `O=C(O)CCC(=O)Nc1ccccc1C(=O)Nc1ccccc1C(=O)O`?
**A.** inhibition at 5 µM [3]: 0%; inhibition at 15 µM [4]: 0%

**Q.** Which EC50 [7] does the source give for `O=C(Nc1ccccc1C(=O)Nc1ccccc1C(=O)O)c1ccccc1F` here?
**A.** 2.3 µM

**Q.** What about the viability at 24 h, 30 µM [1] of the same molecule?
**A.** 85%

**Q.** And the viability at 24 h, 60 µM [2]?
**A.** 83%

**Q.** What about the inhibition at 5 µM [3] of the same molecule?
**A.** 96%

**Q.** What about the inhibition at 15 µM [4] of the same molecule?
**A.** 98%

**Q.** For `O=C(Nc1ccccc1C(=O)Nc1ccccc1C(=O)O)c1cccc(F)c1`, which inhibition at 5 µM [3] is on record?
**A.** 41%

**Q.** With `O=C(Nc1ccccc1C(=O)Nc1ccccc1C(=O)O)c1ccc(F)cc1` as the molecule, how does the inhibition at 5 µM [3] read?
**A.** 76%

**Q.** What about the inhibition at 15 µM [4] of the same molecule?
**A.** 95%

**Q.** Which inhibition at 5 µM [3] does the source give for `O=C(Cc1ccccc1)Nc1ccccc1C(=O)Nc1ccccc1C(=O)O` here?
**A.** 32%

**Q.** And the inhibition at 15 µM [4]?
**A.** 21%

**Q.** With `O=C(O)Cc1ccccc1NC(=O)c1ccccc1NC(=O)c1ccccc1` as the molecule, how does the inhibition at 5 µM [3] read?
**A.** 0%

**Q.** What about the inhibition at 15 µM [4] of the same molecule?
**A.** 0%

**Q.** With `O=C(Cc1ccccc1NC(=O)c1ccccc1)Nc1ccccc1C(=O)O` as the molecule, how does the inhibition at 5 µM [3] read?
**A.** 0%

**Q.** And the inhibition at 15 µM [4]?
**A.** 0%

**Q.** With `O=C(Nc1ccccc1C(=O)Nc1cc(Cl)ccc1C(=O)O)c1ccccc1F` as the molecule, how does the inhibition at 5 µM [3] read?
**A.** 0%

**Q.** And the inhibition at 15 µM [4]?
**A.** 61%

**Q.** What does the source list for `O=C(Nc1ccccc1C(=O)Nc1ccc(Cl)cc1C(=O)O)c1ccccc1F`?
**A.** inhibition at 5 µM [3]: 0%; inhibition at 15 µM [4]: 0%

**Q.** For `COc1ccc(C(=O)O)c(NC(=O)c2ccccc2NC(=O)c2ccccc2F)c1`, which inhibition at 5 µM [3] is on record?
**A.** 0%

**Q.** And the inhibition at 15 µM [4]?
**A.** 0%

**Q.** Which results are given for `COc1ccc(NC(=O)c2ccccc2NC(=O)c2ccccc2F)c(C(=O)O)c1`?
**A.** inhibition at 5 µM [3]: 28%; inhibition at 15 µM [4]: 78%

**Q.** For `O=C(Nc1ccccc1C(=O)Nc1cc(F)c(F)cc1C(=O)O)c1ccccc1F`, which inhibition at 5 µM [3] is on record?
**A.** 0%

**Q.** And the inhibition at 15 µM [4]?
**A.** 0%

**Q.** Which inhibition at 5 µM [3] does the source give for `O=C(Nc1cc(Cl)ccc1C(=O)Nc1ccccc1C(=O)O)c1ccccc1F` here?
**A.** 57%

**Q.** And the inhibition at 15 µM [4]?
**A.** 78%

**Q.** With `O=C(Nc1ccc(Cl)cc1C(=O)Nc1ccccc1C(=O)O)c1ccccc1F` as the molecule, how does the EC50 [7] read?
**A.** 0.57 µM

**Q.** And the viability at 24 h, 30 µM [1]?
**A.** 91%

**Q.** And the viability at 24 h, 60 µM [2]?
**A.** 88%

**Q.** What about the inhibition at 5 µM [3] of the same molecule?
**A.** 89%

**Q.** What about the inhibition at 15 µM [4] of the same molecule?
**A.** 91%

**Q.** For `COc1ccc(C(=O)Nc2ccccc2C(=O)O)c(NC(=O)c2ccccc2F)c1`, which EC50 [7] is on record?
**A.** 2.3 µM

**Q.** What about the viability at 24 h, 30 µM [1] of the same molecule?
**A.** 92%

**Q.** What about the viability at 24 h, 60 µM [2] of the same molecule?
**A.** 94%

**Q.** What about the inhibition at 5 µM [3] of the same molecule?
**A.** 92%

**Q.** What about the inhibition at 15 µM [4] of the same molecule?
**A.** 89%

**Q.** For `COc1ccc(NC(=O)c2ccccc2F)c(C(=O)Nc2ccccc2C(=O)O)c1`, which EC50 [7] is on record?
**A.** 1.4 µM

**Q.** What about the viability at 24 h, 30 µM [1] of the same molecule?
**A.** 84%

**Q.** What about the viability at 24 h, 60 µM [2] of the same molecule?
**A.** 84%

**Q.** And the inhibition at 5 µM [3]?
**A.** 91%

**Q.** And the inhibition at 15 µM [4]?
**A.** 97%

**Q.** Which results are given for `O=C(Nc1cc(F)c(F)cc1C(=O)Nc1ccccc1C(=O)O)c1ccccc1F`?
**A.** EC50 [7]: 0.58 µM; viability at 24 h, 30 µM [1]: 96%; viability at 24 h, 60 µM [2]: 96%; inhibition at 5 µM [3]: 94%; inhibition at 15 µM [4]: 93%

**Q.** With `Nc1ccn(C[C@@H](CO)OCP(=O)(O)O)c(=O)n1` [CIDOFOVIR] as the molecule, how does the viability at 24 h, 30 µM [1] read?
**A.** 100%

**Q.** And the viability at 24 h, 60 µM [2]?
**A.** 98%
